High-throughput results as filed in PubChem.
TbHK1 inh – T. brucei hexokinase 1 inhibition; recombinant TbHK1, G6PDH-coupled NADH A340; inhibition, % at 10 µM; 220,000 compounds, 0.11% hits; AID 1430;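 active = inhibition of 50% or more in the single-dose primary screen; inactive = inhibition below 50%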
Hck Nef HTS – inhibitors of human Hck kinase activated by Nef | AID 463187 | inhibition, % at 20 µM | P08631 | 220,000 compounds, 0.68% hits | Recombinant Hck-YEEI plus Nef, Z-Lyte FRET kinase assay;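 active = Hck-Nef kinase inhibition above about 50%, limit read from the data; inactive = inhibition below that limit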
RanGTP-Imp inh – disruptors of Ran-importin-beta complex formation – biochemical, FRET, CFP-Ran, YFP-importin-beta, homogeneous, primary screen; cell-free CFP-Ran/YFP-importin-beta FRET ratio; inhibition, % (test concentration not listed); 300,000 compounds, 1.1% hits;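 active = more than half of the replicate wells show a fall in the fluorescence ratio signal beyond about 16%, limit read from the data, passing the limit was not always enough; inconclusive = exactly half of the replicate wells pass the set limit; inactive = fewer than half of replicates pass the limit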
Runt-SMMHC FRET – Runt domain-CBFb-SMMHC interaction inhibition; Q01196+Q13951; Cerulean-Runt/Venus-CBFb-SMMHC FRET ratio 530/480, 1 h; inhibition, % at 20 µM; AID 1434; 220,000 compounds, 0.74% hits;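 active = mean inhibition across duplicate retests at 20 µM reaching about 50%, limit read from the data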;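 note: inhibitors lower the FRET ratio by blocking Runt binding to CBFb-SMMHC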
Target sequence (Q01196 whole entry, looked up, the tested form may be a part): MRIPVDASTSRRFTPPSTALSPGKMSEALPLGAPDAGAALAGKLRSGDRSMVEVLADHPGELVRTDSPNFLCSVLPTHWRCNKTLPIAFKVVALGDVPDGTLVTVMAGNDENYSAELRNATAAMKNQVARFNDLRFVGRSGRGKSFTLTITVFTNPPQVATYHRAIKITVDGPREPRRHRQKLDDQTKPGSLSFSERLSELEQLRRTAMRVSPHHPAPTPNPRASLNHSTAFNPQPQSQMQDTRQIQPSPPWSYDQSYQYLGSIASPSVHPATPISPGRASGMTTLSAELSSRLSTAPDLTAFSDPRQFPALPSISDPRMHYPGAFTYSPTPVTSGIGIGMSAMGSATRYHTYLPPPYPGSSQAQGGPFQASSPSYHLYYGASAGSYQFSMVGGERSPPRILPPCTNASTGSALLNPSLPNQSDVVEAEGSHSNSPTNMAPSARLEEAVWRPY
Target sequence (Q13951 whole entry, looked up, the tested form may be a part): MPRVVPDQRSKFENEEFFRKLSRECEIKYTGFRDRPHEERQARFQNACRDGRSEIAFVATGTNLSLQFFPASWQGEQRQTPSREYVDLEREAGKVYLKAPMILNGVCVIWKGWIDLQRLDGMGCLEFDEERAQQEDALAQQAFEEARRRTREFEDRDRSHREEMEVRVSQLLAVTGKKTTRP
Runt-CBFb FRET – inhibitors of human RUNX1 Runt domain binding to CBFb. inhibition, % at 20 µM. Cerulean-Runt/Venus-CBFb FRET ratio 530/480, 1 h. Q01196+Q13951. 220,000 compounds, 0.46% hits. AID 1496;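 active = inhibition over about 50% at 20 µM in the single-dose screen, limit read from the data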
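Measured by: fluorescence energy transfer, 422 nm excitation, 530/480 nm emission; test system: Cerulean-tagged RUNX1 Runt domain (FRET donor) fusion protein; buffer or medium: Tris pH 7.5 buffer with BSA; compound: one dose, 20 µM compound, 1% DMSO; times: two 1 h room-temperature incubations shielded from light; benchmarks: unlabeled CBFb 5 µM, positive control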
A number is an active result; – = inactive; ? = inconclusive; · = not tested or not shown. Most compounds without a hit are left out; they make up all but 1.9% or so of the library.

SMILES	TbHK1 inh	Hck Nef HTS	RanGTP-Imp inh	Runt-SMMHC FRET	Runt-CBFb FRET
CCCC(=O)Nc1nn(C)c2nc3cc(C)ccc3cc12	·	·	–	–	–
Cn1nnnc1SCC(=O)Nc1ccc(Oc2ccccc2)cc1	–	–	–	–	–
CCOCCCn1c(=NC(=O)c2cccs2)c(C#N)cc2c(=O)n3cccc(C)c3nc21	–	–	120.8	81.0	76.2
COc1cccc(CC2(CO)CCN(S(=O)(=O)N(C)C)CC2)c1	–	–	18	–	–
O=C(N=C1SC2CS(=O)(=O)CC2N1c1ccccc1C(F)(F)F)C1CCCO1 (stereo not drawn)	·	·	–	·	·
CCC(C)CNC(=O)c1cccc(OC2CCN(CC(C)(C)C)CC2)c1 (stereo not drawn)	·	·	–	·	·
CCOC(=O)C1=C(N)OC2=C(C(=O)CC(C)(C)C2)C1c1ccccc1OC (stereo not drawn)	–	–	–	–	–
CCOc1ccc(CN2CCN(S(=O)(=O)c3ccc(NC(C)=O)cc3)CC2)cc1	–	–	–	–	–
CCCNC(=S)N1CCC(NC(=O)Nc2ccc(C)cc2)CC1	–	–	–	–	–
O=C(COc1ccc2c3c(c(=O)oc2c1)CCC3)Nc1ccc(CN2CCOCC2)cc1	·	·	–	·	·
COCCCn1c(=O)c2sccc2n(Cc2ccccc2C)c1=O	·	·	–	·	·
COc1ccccc1C1C2=C(CC(C)(C)CC2=O)N(CC(=O)O)C2=C1C(=O)CC(C)(C)C2	·	·	164	·	·
Cc1cccn2c(=O)c3cc(C(=O)NC4CCCC4)c(=N)n(C4CCCCC4)c3nc12	·	·	175	·	·
c1ccc(-c2ccc(-c3ccccn3)s2)nc1	–	–	18	–	–
COc1cc(C=C(c2nc3ccccc3s2)c2nc3ccccc3s2)cc(OC)c1O	–	–	36.2	–	–
Cc1cccn2c(=O)c(C=O)c(Cl)nc12	–	–	?	–	–
Nc1nc(C2CC(=O)OC23CCCCC3)cs1 (stereo not drawn)	–	–	21	–	–
CN(C)c1ccc(/C=c2/sc3n(c2=O)NC2(c4ccccc4)N(C)C(=O)N(C)C2(c2ccccc2)N=3)cc1 (stereo not drawn)	–	–	20.4	–	–
COc1ccccc1N1CCN(C(C)C(=O)N2CC(C)OC(C)C2)CC1 (stereo not drawn)	–	–	–	–	–
NNc1nc(-c2ccccc2)c2cc(Br)ccc2n1	·	·	–	·	·
O=c1[nH]c(CSc2nc(-c3ccccc3)cs2)nc2ccccc12	–	–	–	–	–
O=C(CSc1nc(O)c(C2CCCCC2)c(=O)[nH]1)Nc1ccccc1Cl	·	·	–	·	·
CNC(=O)c1c(NC(=O)C2=COCCO2)sc2c1CCN(C(=O)OC)C2	·	·	–	·	·
Cc1cccn2c(=O)c(/C=C(\C#N)C(=O)NCc3ccccc3)c(N3CCC(C(N)=O)CC3)nc12	–	–	–	89	148
Cc1ccc(C2c3sc(=O)[nH]c3SC3C4CC(C5C(=O)N(C(C)C(=O)O)C(=O)C45)C23)cc1 (stereo not drawn)	–	–	58	–	–
SMILES	TbHK1 inh	Hck Nef HTS	RanGTP-Imp inh	Runt-SMMHC FRET	Runt-CBFb FRET
c1ccc(-c2nc(N3CCCCC3)nc3ccccc23)cc1	–	–	41	118	–
Cc1ccc(CNc2nc(N)c([N+](=O)[O-])c(NCc3ccccc3)n2)cc1	–	–	–	–	–
O=C(NCCc1csc(-c2ccc(Cl)cc2)n1)c1ccco1	·	·	–	·	·
CS(=O)(=O)c1ccc(Cl)c(NC(=O)COC(=O)CCCN2C(=O)c3cccc4cccc(c34)C2=O)c1	·	·	25.2	·	·
CCOC(=O)c1c(C)nn(Cc2cccc(Cl)c2)c1N	–	–	–	–	70.2
CCOCCCNC(=S)N1CCCN(c2nc3cc(C)cc(C)c3cc2C#N)CC1	–	–	–	–	–
CSC1=N/C(=C\c2c(F)cccc2Cl)C(=O)S1	–	–	–	–	–
Cn1c(C(=O)NC2CCCCC2)cc2c(=O)n3ccccc3nc21	·	·	–	·	·
COCCCNC(=O)c1c(N)n(-c2ccc(S(N)(=O)=O)cc2)c2nc3ccccc3nc12	–	–	61	82	57
Cc1cccc(NC(=O)c2sc(Cl)nc2C)c1C	–	–	–	–	–
COCc1cc(CN2CCCC2)c(O)c2ncccc12	–	–	–	–	–
CCOC(=O)c1sc(Nc2nc3cc4c(cc3s2)OCO4)cc1C	–	–	–	–	–
CCCCn1c(=O)nc2n(-c3ccccc3)c3ccccc3cc-2c1=O	–	–	142.3	60.4	–
